We go through 65 compounds from PubChem BioAssay AID2520 (Sanford-Burnham Center for Chemical Genomics, 2010).

Screen size: about 330,000 compounds; about 350 (0.11%) were called active. For the sample, actives were picked, then their nearest neighbours and some compounds at random. Values without a mark were called inactive.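 Rule for the calls: active = activation more than six SD over the plate average, tested at 20 µM; inactive = the rest.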

The target of this experiment is Apelin receptor (Homo sapiens) (UniProt P35414). The experiment in a line: agonists of human apelin receptor APJ, primary screen, CHO-K1 cells, PathHunter beta-arrestin, luminescence (AID 2520). The note with it: at 20 µM, hits give high values, 0% DMSO wells, 100% apelin. The method in brief: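 Test system – PathHunter CHO-K1 APJ (AGTRL-1) beta-arrestin reporter cells · Input – 1000 cells/well · Compound – single test compound dose, 20 µM final, 1% DMSO · Times – compound stimulation 90 min at 25 °C, detection 60 min · Technique – beta-gal luminescence · Read-out basis – APJ–arrestin association signal · Control set – negative DMSO alone, positive Apelin-13 at 10 nM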
Apelin receptor (Homo sapiens), sequence (P35414 whole entry, looked up): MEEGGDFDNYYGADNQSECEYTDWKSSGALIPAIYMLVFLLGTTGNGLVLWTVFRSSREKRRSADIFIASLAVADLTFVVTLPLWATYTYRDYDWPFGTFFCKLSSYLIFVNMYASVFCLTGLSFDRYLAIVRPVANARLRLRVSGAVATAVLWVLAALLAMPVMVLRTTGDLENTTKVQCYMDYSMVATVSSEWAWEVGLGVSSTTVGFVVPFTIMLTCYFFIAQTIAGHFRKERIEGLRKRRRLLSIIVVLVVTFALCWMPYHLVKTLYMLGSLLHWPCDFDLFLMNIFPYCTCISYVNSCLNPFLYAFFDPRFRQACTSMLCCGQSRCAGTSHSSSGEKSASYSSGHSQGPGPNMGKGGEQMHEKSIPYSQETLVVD
Consider `COc1ccc(NC(=O)CSc2nncc(=O)n2N)cc1OC`, for which the activation was -6.25%.
The result for `O=C(c1ccc(-c2ccccc2)cc1)C1CCCN(C(=O)c2cncs2)C1` (stereo not given) reads 1.31%; that for `CSCCC(C(=O)NC1=NCCS1)N1C(=O)c2ccccc2C1=O` (stereo not given), 0.0635%; that for `O=C(N/N=C/c1cccc(OCc2ccccc2)c1)c1ccc(Br)o1`, 12%.
The result for `Cc1nc(N2CCOCC2)nc2c1CCCC2` reads 0.237%; that for `COCn1c(C(O)c2ccccc2)cc2ccccc21` (stereo not given), -2.04%.
The result for `CCN1CCN(C(=O)CCN2C(=O)c3ccccc3C2=O)CC1` reads -1.85%; that for `CCOC(=O)C1C(c2ccc(OC)c(OC)c2)c2c([nH][nH]c2=O)CC1(C)O` (stereo not given), 0.0386%; that for `CN1CCN(S(=O)(=O)c2ccc(Nc3ccc(F)cc3)nc2)CC1`, 7.91%.
As to `CC(C)(C)C1CCC(=NNC(=O)c2ccc(Br)o2)CC1` (stereo not given), the activation was -3.06%.
To `O=[N+]([O-])c1ccccc1N/N=C1\CCc2ccccc21` belongs -0.52%; to `CC1(C)NC(=O)N(CC(=O)N2CCN(S(=O)(=O)c3ccccc3F)CC2)C1=O`, -2.41%.
To `CC(=O)NC(=S)Nc1ccc(NC(=O)c2cccnc2)cc1` belongs 3.75%; to `CSc1cccc(NC(=S)N(C(C)C)C(C)c2ccccn2)c1` (stereo not given), 1.84%; to `CCCn1c(=S)[nH]c2ccc(C(F)(F)F)cc21`, 0.385%.
The result for `CC[C@@]1(C(=O)OC)N[C@H](CN(C)C(C)=O)[C@@H]2C(=O)N(C)C(=O)[C@@H]21` reads -1.38%.
With `COc1cccc(OC)c1CN(C)C(=O)c1cnccc1C(F)(F)F`, the activation was -2.03%.
The result for `O=S(=O)([N-]c1nc2ccccc2nc1-[n+]1ccc(Cc2ccccc2)cc1)c1ccc(Br)s1` reads 3.3%.
To `Nc1nc(-c2sc3nc4c(cc3c2N)CCCC4)nc(N2CCOCC2)n1` belongs 12.3% (active).
The result for `CC(C)(C)Nc1c(N)c(=O)oc2ccccc12` reads -1.36%; that for `CCn1c(-c2cccnc2Cl)nc2cc(C)c(C)cc21`, -1.12%.
On to `CC(=O)Nc1ccc(Sc2ccccc2C(=O)N2CCCC2)cn1`, for which the activation is -0.519%.
Regarding `CC1(C(=O)NNC(=S)NCC2CCCO2)CC1(Cl)Cl` (stereo not given), the activation is -1.22%.
To `O=C(O)c1cccc2c1C(=O)N(C1CCCCC1)C2` belongs -1.33%; to `CCN1CCN(C(C(=O)NC2CCCC2)c2cc3c(cc2[N+](=O)[O-])OCO3)CC1` (stereo not given), 9.21%.
The result for `Cc1nn(CC(=O)NC2CCCCC2)c(=O)c2cccn12` reads -3.35%.
For `O=S(=O)(N1CCCCC1)N1CCNCC1`, the activation was 2.29%.
Take `Cc1ccc(-n2nc(N)c3c(=O)oc(N(C)C)nc32)cc1`: the activation was -1.59%.
To `Cc1ccc(O/C=C2\OC(=O)c3ccccc32)cc1` belongs -1.88%; to `Cn1c(CC(=O)Nc2ccc(F)cc2)nnc1SCC(=O)NC1CCCCC1`, -3.67%; to `FC(F)(F)c1ccc(CN2C[C@@H]3C(c4ccccc4)C4(c5ccccc5)CC3(C4)[C@H]2c2ccccc2)cc1` (stereo not given in full), -0.566%.
The result for `Cc1ccc(C(=O)C(C)OC(=O)Cc2n[nH]c(=O)c3ccccc23)cc1C` (stereo not given) reads 6.72%; that for `CC(C(=O)Nc1ccc(F)c(F)c1F)N1CCCCCC1` (stereo not given), -3.77%.
The result for `COC(=O)c1ccc(COc2ccc(/C=N/NC(=O)C(=O)Nc3ccc(OC)cc3)cc2OC)o1` reads -4.37%; that for `CCCc1ccc(OCc2ccc(C(=O)N/N=C/c3cccc([N+](=O)[O-])c3)o2)c(OC)c1`, 47.7% (active); that for `CCCCN(CC)C(=O)CN(C)S(=O)(=O)c1cccc2nsnc12`, -2.83%.
As to `O=C(Nc1ccc(F)c([N+](=O)[O-])c1)C1CC(=O)N(Cc2ccccc2)C1` (stereo not given), the activation is -2.4%.
The result for `COc1ccccc1Oc1ccc(N2CC(C(=O)OCC(=O)c3ccc(F)cc3)CC2=O)cc1` (stereo not given) reads -2.79%; that for `CN(C(=O)CN1C(=O)NC(C)(CCc2ccccc2)C1=O)c1ccccc1` (stereo not given), -2.66%.
`Cc1ccnc(NS(=O)(=O)c2ccc(NC(=O)c3ccc(S(=O)(=O)N(C)C)cc3)cc2)n1`: the activation is -2.66%.
For `Cc1ccccc1NC(=O)CSc1nc2ccc(Nc3nc(N4CCOCC4)nc(N4CCOCC4)n3)cc2s1`, the activation was 8.35%.
The result for `CC(C)=CCCC(C)CN1CCC(n2nccc2NC(=O)c2ccccc2)CC1` (stereo not given) reads 1.47%; that for `CC1CN(C(=O)c2ccc3c(c2)OCO3)OC(c2ccccc2)O1` (stereo not given), -2.94%; that for `CC1=C/C(=N\OS(=O)(=O)c2ccccc2)C=CC1=O`, 40.6% (active).
In the case of `c1ccc(C2CCC(N3CCC(N4CCCCC4)CC3)CC2)cc1` (stereo not given), the activation is -3.04%.
The result for `O=S(=O)(/C=C/c1ccccc1)N1CCNCC1` reads -1.77%.
To `CN(CC(=O)NCCc1ccc(S(N)(=O)=O)cc1)CC(=O)Nc1ccc(Cl)cc1` belongs -2.04%; to `COc1ccccc1NC(=O)C1=C(C)Nc2nc3ccccc3n2C1c1cccs1` (stereo not given), -1.44%; to `Cc1noc(C)c1C(=O)NCC1COc2ccccc2O1` (stereo not given), -2.37%.
The result for `O=C(COc1ccc(Cl)cc1)NCCSc1ccccc1` reads -1.87%; that for `CC(=O)N1c2ccc(S(=O)(=O)N3CCCC(C(=O)Nc4cccc(Cl)c4)C3)cc2CC1C` (stereo not given), -0.333%.
For `COc1cc(NC(=O)C2=C(C)OCCS2)c(Cl)cc1C(=O)NCCN1CCN(C)CC1`, the activation was 18.9% (active).
The result for `CN(CCC1CCOCC1)Cc1cn[nH]c1-c1ccc(-c2ccccc2)cc1` reads -3.69%; that for `O=C(NCCc1ccc(Cl)cc1)C1CCCN1C(=O)NCc1ccccc1` (stereo not given), 0.456%.
The result for `O=C(Nc1ccc(Cl)cc1)c1cc2nc(C3CC3)cc(C(F)(F)F)n2n1` reads -4.3%.
For `COc1ccc(C)cc1NC(=O)CSc1nnc2ccc(-c3ccccn3)nn12`, the activation is 1.64%.
To `Cc1ccc(NC(=O)CN(C)C(=O)c2cccc(S(=O)(=O)N3CCCC3)c2)cc1` belongs -1.65%.
The result for `CN1CCN(CCCCOc2ccccc2-c2ccccc2)CC1` reads 3.27%.
As to `O=C(OCCN1C(=O)c2ccccc2C1=O)Oc1ccccc1`, the activation was -1.77%.
The result for `CCCCC(=O)Nc1cc(C)c2c(=O)oc3ccccc3c2n1` reads 7.83%.
To `COc1ccc(S(=O)(=O)N(CC(=O)NCc2ccco2)c2ccc(F)cc2)cc1` belongs -0.367%; to `CN(C)c1ccc(C(CC(=O)O)C(=O)O)cc1` (stereo not given), -1.37%.
The result for `COCC(=O)Nc1cc(C(=O)OC)cc(C(=O)OC)c1` reads -0.719%; that for `Cc1cccc(NC(=O)c2sc3nc(N4CCOCC4)c4c(c3c2N)CCCC4)c1`, -11.8%.
Take `N#CC1=C(N)N(c2ccc(F)cc2)C(=O)C1`: the activation was -4.08%.
